Data set [1] can be described thus: Ratio of free drug level in brain to plasma in CD1 mouse at 10 mg/kg, sc. It is filed as ADME, organism-based. The arrangement: dose 10 mg/kg, route subcutaneous. As to conditions: brain and plasma. Put shortly: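 Male CD-1 mice, 10 mg/kg sc in 5% DMSO/95% (0.5% methylcellulose). Plasma, brain and CSF were collected at 1, 4 and 7 h and analyzed by LC-MS/MS. Free fractions came from equilibrium dialysis.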

Data set [2] in a line: Ratio of drug level in brain to plasma in CD1 mouse at 10 mg/kg, sc after 60 mins. As to conditions: brain and plasma, read-out: BPR. The arrangement: dose 10 mg/kg, route subcutaneous. It is filed as ADME, organism-based. The essentials: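 Plasma and brain exposures were measured in mice 60 min after 10 mg/kg subcutaneous dosing.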
The nature of data set [3]: Ratio of free drug level in brain to plasma in dog. The data set is classed as ADME, Canis lupus familiaris. As to conditions: brain and plasma.

As to `NC1=N[C@@]2(c3ccc(F)cc3F)CO[C@@H](C(F)F)C[C@H]2CS1`, the Kp uu in data set [1] came out at 1.2. Further, in data set [2], the Kp at 1 h is 3.51.
Consider `C[C@H]1C[C@H]2CSC(N)=N[C@@]2(c2ccc(F)cc2F)CO1`, for which, in data set [1], the Kp uu turned out to be 0.92. Further, the Kp at 1 h in data set [2] was found to be 3.9.
As to `NC1=N[C@@]2(c3ccc(F)cc3F)CO[C@@H](CF)C[C@H]2CS1`, the Kp uu in data set [1] was determined as 1.42; in data set [3], 0.78. The Kp at 1 h in data set [2] turned out to be 9.2.

For the origin of these results see ChEMBL document CHEMBL3414451, “Discovery of a series of efficient, centrally efficacious BACE1 inhibitors through structure-based drug design” (J Med Chem, 2015).
